Assay outcomes from PubChem.
Most compounds without a hit are left out; they make up all but 9.6% or so of the library.
BaF3 parental: parental Ba/F3 viability inhibition as JAK2V617F counter-screen | CellTiter-Glo ATP luminescence | inhibition, % at 5.6 µM | 220,000 tested, 1.1% active | AID 1486;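 active = inhibition above a per-campaign cutoff, the mean inhibition of all tested compounds plus 3 SD, cut at about 27% in these data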;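 also: 0% = DMSO wells and 100% = JAK Inhibitor I control wells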
MT stabilize HCS: microtubule stabilization, imaging screen | HeLa tubulin immunostaining HCS, 24 h; share of cells brighter than vehicle mean+2SD | % tubulin-high responders, % at 10 µM | AID 2205 | 200,000 tested, 0.83% active;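 active = plate Z-score above 3 for both tubulin-high and condensed-nucleus cell shares, with cell loss under 80%, at 10 µM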;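 also: anti alpha tubulin signal scored within the nucleus-defined area of each cell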
bCat nuc transl: beta-catenin nuclear translocation modulation; HeLa beta-catenin nuclear translocation, immunofluorescence imaging; nuclear translocation activity, % at 5 µM; 190,000 tested, 0.3% active; AID 1665;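 active = nuclear translocation activity above 50% at 5 µM, with a well cell count of 50 or more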;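 also: per-cell ratio of nuclear to cytoplasmic median beta-catenin stain intensity; plate controls were DMSO negative control for no effect and GSK-3 inhibitor IX positive control for full effect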
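test system = HeLa cells, endogenous beta-catenin | dosing = single 5 µM dose plus 0.02–20 µM confirmation series | times = compound treatment 24 h, 37°C, 5% CO2 | technique = beta-catenin immunofluorescence imaging with DAPI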
Ba/F3 V617F tox: lowers viability of Ba/F3 cells expressing EpoR and JAK2V617F | ATP luminescence | inhibition, % at 5.6 µM | 220,000 tested, 1.1% active | AID 1446;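 active = inhibition above the campaign mean plus 3 SD over all tested compounds, cut at about 24% in these data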;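 also: cytokine-independent growth of Ba/F3 cells driven by EpoR plus mutant JAK2; 0% = DMSO-treated cells and 100% = JAK inhibitor I control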
L major viab: reduces viability of Leishmania major promastigotes. resazurin fluorescence viability. inhibition, % at 10 µM. 200,000 tested, 9% active. AID 1063; in the data active = inhibition above about 50%;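 also: promastigotes grown with compound for 44 hours at 28 °C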
APP 5UTR inh: APP translation inhibition | SH-SY5Y APP 5'UTR-luciferase reporter, luminescence | inhibition, % at 2 µM | 190,000 tested, 0.82% active | AID 1285;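 active = inhibition above a set limit, derived from the sample mean plus 3 SD, cut at about 45% in these data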
* marks the source's active call; other numbers are inactive results; nt = not tested or not shown.

SMILES	BaF3 parental	MT stabilize HCS	bCat nuc transl	Ba/F3 V617F tox	L major viab	APP 5UTR inh
CCC(CO)NCc1ccccc1OC(C)C (configuration not stated)	1	1	0	-2	-2	13
CCOC(=O)C1CCCN(C(=S)NC2CCCC2)C1 (configuration not stated)	6	8	1	3	-5	9
Cc1ccc(NCc2nnc(SCC(=O)NNC(=O)Cc3ccccc3)n2C)cc1	2	nt	0	0	nt	nt
CC1(C)OC(=O)C(=NNc2ccc(O)cc2)C(=O)O1	53*	3	9	36*	5	9
Cn1c(=O)c2nc(NCc3ccccc3)cnc2n(C)c1=O	4	5	1	-4	1	-7
O=C(COC(=O)c1nc(Cl)ccc1Cl)Nc1ccccc1OC(F)F	11	3	-3	5	-2	-14
CC(C)CC(=O)Nc1ccccc1N1CCOCC1	6	1	-5	3	-4	1
Cc1cc(N2CCCC2=O)cc(C)c1S(=O)(=O)NCCOc1ccc(C(C)(C)C)cc1	36*	3	-1	22	6	-8
CN1CCN(c2ccc(Cl)cc2NC(=O)c2ccc(S(=O)(=O)N(C)C)cc2)CC1	6	1	nt	-2	100*	nt
Cc1ccc2nc(C)cc(Nc3ccc4c(c3)OCCO4)c2c1	1	2	nt	-1	100*	-8
COCCNCCOc1ccccc1-c1ccccc1	6	1	nt	1	85*	17
O=C(Nc1ccc2c(c1)OCO2)C1CCN(S(=O)(=O)Cc2ccccc2)CC1	4	1	2	-2	-4	-5
COc1ccccc1C(=O)N/C(=C\c1ccc2c(c1)OCO2)C(=O)NCCc1nc2ccccc2[nH]1	10	4	-4	2	-1	11
O=C(Nc1ccc(F)c([N+](=O)[O-])c1)c1ccc2c(c1)C(=O)OC2=O	-1	nt	-2	0	nt	nt
CCN1CCN(Cc2c(O)ccc3c2O/C(=C\C=C\c2ccccc2)C3=O)CC1	10	9	-2	3	96*	13
O=C(NCC(=O)N(CC1CCCO1)C1(C(=O)NC2CCCCC2)CCCCC1)c1ccccc1 (configuration not stated)	0	3	nt	-4	-4	7
COc1ccc(-c2c[n+](CC(=O)N3c4ccccc4Sc4ccccc43)c3n2CCC3)cc1	0	nt	1	-1	nt	nt
O=C(Nc1ccccc1N1CCCC1)c1cc2ccccc2o1	2	1	nt	-6	19	-90
O=C(c1ccco1)N1CCN(CC(=O)N2CCCc3c2c(=O)oc2ccc(O)cc32)CC1	1	4	-1	-2	-1	4
CC1CC(C)(C)NC(=S)N1CCCC(=O)NCCc1ccc(Cl)cc1 (configuration not stated)	5	6	0	0	3	-18
Cc1cc(C)c2sc(NNC(=O)c3ccc(S(=O)(=O)N4CCc5ccccc5C4)cc3)nc2c1	2	6	0	-2	99*	11
O=C(NNC(=S)NC(=O)c1ccco1)c1ccc(NC(=O)c2ccccc2)cc1	4	6	0	3	96*	-6
Cn1c(=O)c2c(nc(N3CCN(C(=O)c4ccco4)CC3)n2CCSc2ncccn2)n(C)c1=O	2	2	-2	0	1	-19
Cn1nc(NC(=O)C(F)(F)F)c2ncc(-c3ccc(Cl)cc3)nc21	8	nt	-1	2	nt	nt
Cc1ccc(Cn2c(CN(C)Cc3ccccc3)nc3c2c(=O)n(C)c(=O)n3C)cc1	3	5	4	21	73*	18
SMILES	BaF3 parental	MT stabilize HCS	bCat nuc transl	Ba/F3 V617F tox	L major viab	APP 5UTR inh
CCOC(=O)CC(=O)CSc1ncnc2c1nnn2-c1ccc(OC)cc1	3	1	0	0	-5	-10
COc1ccc(/C=C/C(=O)NC(=S)Nc2ccccc2C(=O)NC2CCCCC2)cc1	1	3	2	3	91*	-3
COc1ccc(C(=O)C(Cc2cc(C(C)=O)ccc2OC)N2CCCC2)cc1 (configuration not stated)	-5	4	1	0	6	-22
Cc1ccc(S(=O)(=O)NCCSc2nnnn2-c2ccccc2)cc1	4	5	-2	0	7	-4
COCc1ccc(CN2CCCC(CO)(Cc3ccccc3C)C2)o1 (configuration not stated)	4	1	-4	3	14	0
COc1ccc(NC(=O)Oc2cc(C)ccc2C(C)C)cc1	-1	nt	-2	2	nt	nt
CC(C)(CN1CCc2ccccc2C1)NS(=O)(=O)c1ccccc1	-2	nt	-2	-2	nt	nt
COc1ccc(C2C3=C(CC(C)(C)CC3=O)Nc3cc4c(cc32)OCO4)cc1 (configuration not stated)	6	2	2	1	99*	-5
CC1CCC(C(C)C)C(OCC(O)CNC(C)c2ccccc2)C1 (configuration not stated)	1	3	-3	2	77*	10
COc1cc2c(C(=O)N3CCN(c4ccccc4)CC3)c(C)oc2cc1Br	0	26*	-2	-1	8	-6
Cc1cc2cc(C(c3nnnn3C3CCCC3)N(Cc3cccnc3)Cc3ccco3)c(=O)[nH]c2cc1C (configuration not stated)	3	2	-3	-1	50	2
CCN(c1ccc(NS(=O)(=O)c2cc(Cl)ccc2Cl)cc1)C(C)C	6	3	0	1	25	6
Cc1ccnc(NS(=O)(=O)c2ccc(NC(=O)c3cc(-c4ccc(Br)cc4)nc4ccccc34)cc2)n1	8	1	0	0	-6	-8
COc1ccc2cc(C3OCCO3)c(Cl)nc2c1	0	2	2	3	-6	-86
CCOc1ccc(N2CC(C(=O)Nc3ccccc3N3CCOCC3)CC2=O)cc1 (configuration not stated)	5	2	nt	-2	77*	7
COc1ccccc1C(O)(c1ccccc1)C(CN1CCOCC1)c1ccccc1 (configuration not stated)	6	3	0	3	39	10
Cc1ccc(/C=C/C(=O)NC(=S)Nc2ccccc2C(=O)NC2CCCCC2)cc1	2	3	nt	-2	83*	-5
COc1ccc([N+](=O)[O-])cc1NC(=O)COC(=O)c1ccccc1C(=O)c1ccccc1	2	3	2	-2	92*	7
